# Laboratory results taken from ChEMBL document CHEMBL1125747, “Design, synthesis, and physicochemical properties of a novel, conformationally restricted 2,3-dihydro-1,3,4-thiadiazole-containing angiotensin converting enzyme inhibitor which is preferentially eliminated by the biliary route in rats” (J Med Chem, 1991).
# Columns and labels:
# [1] = target: T1, Angiotensin-converting enzyme (Rattus norvegicus, UniProt P47820); experiment: Compound was tested for inhibitory activity against angiotensin I converting enzyme
# T1 sequence (P47820 whole entry): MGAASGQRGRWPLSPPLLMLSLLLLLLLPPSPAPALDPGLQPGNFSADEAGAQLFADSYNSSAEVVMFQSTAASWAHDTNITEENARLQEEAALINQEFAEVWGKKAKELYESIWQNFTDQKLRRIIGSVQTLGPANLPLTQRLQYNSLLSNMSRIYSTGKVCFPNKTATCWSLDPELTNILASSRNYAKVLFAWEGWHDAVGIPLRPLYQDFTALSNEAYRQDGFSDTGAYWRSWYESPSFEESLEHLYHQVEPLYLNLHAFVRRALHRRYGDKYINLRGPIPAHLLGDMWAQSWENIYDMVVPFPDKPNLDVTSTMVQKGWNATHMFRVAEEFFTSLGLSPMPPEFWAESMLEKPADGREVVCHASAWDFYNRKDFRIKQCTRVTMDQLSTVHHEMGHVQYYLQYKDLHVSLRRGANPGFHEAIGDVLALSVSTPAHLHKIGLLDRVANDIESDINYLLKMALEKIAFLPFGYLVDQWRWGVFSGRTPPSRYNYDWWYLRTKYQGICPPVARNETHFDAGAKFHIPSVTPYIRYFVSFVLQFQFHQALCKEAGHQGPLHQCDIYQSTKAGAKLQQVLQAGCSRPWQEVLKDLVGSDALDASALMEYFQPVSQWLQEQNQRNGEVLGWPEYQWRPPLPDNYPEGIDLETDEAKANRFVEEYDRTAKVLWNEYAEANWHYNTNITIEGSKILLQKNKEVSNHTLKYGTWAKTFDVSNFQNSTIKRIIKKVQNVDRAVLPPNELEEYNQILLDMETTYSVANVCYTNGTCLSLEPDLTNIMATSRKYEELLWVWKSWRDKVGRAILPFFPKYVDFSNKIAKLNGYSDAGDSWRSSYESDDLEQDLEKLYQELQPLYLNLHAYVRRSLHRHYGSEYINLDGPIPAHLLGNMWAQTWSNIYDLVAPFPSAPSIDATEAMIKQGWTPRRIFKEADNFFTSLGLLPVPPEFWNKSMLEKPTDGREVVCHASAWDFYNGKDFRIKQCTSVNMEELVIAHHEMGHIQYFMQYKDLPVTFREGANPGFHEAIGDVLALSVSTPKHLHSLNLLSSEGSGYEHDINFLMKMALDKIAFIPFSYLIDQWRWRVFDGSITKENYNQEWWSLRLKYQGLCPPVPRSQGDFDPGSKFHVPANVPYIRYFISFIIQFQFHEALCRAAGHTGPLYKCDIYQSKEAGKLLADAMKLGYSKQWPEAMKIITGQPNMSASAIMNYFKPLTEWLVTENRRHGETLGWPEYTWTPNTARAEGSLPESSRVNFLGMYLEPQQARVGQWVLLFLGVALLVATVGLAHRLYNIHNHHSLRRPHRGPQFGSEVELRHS
# [2] = Ratio of biliary and urinary excretion of angiotensin converting enzyme inhibitors in male rat after intravenous dosing.; format: functional, Urine
# [3] = Compound was tested for its maximum lipophilicity.; format: physicochemical; conditions: octanol/water
# Procedure, shortened: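 Shake-flask distribution coefficients in octanol–aqueous buffer across pH, run in triplicate and reported as the mean. Aqueous phases were HCl below pH 2, McIlvaine citrate-phosphate at pH 2.2–4.8, and Sorensen phosphate above pH 5, all at ionic strength 0.02. Phases were assayed before and after partitioning by UV or reversed-phase HPLC. Maximum lipophilicity was taken from the distribution–pH profile.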
# [4] = The acid dissociation constant, pKa was determined.'a' represents value of C-terminus carboxylic acid.; format: physicochemical
# Procedure, shortened: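 Ionization constants came from potentiometric titration at 25 °C on a thermostated automatic titrator, with pKa calculated from the pH–volume data. For one ester, constants were instead determined by the partition method in Miglyol 812–aqueous buffer systems.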
# [5] = The acid dissociation constant, pKa was determined. 'a' represents value of C-terminus carboxylic acid.; format: physicochemical
# Procedure, shortened: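 Potentiometric titration at 25 °C on a thermostated automatic titrator. pKa values were calculated from pH–volume data. For one ester compound, ionization constants were instead obtained by the partition method in Miglyol 812–aqueous buffer systems.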
# [6] = target: T2, Angiotensin-converting enzyme (Rattus norvegicus) (UniProt P47820); experiment: Relative inhibitory activity against angiotensin I converting enzyme
# T2 sequence (whole entry): T1 sequence (P47820 whole entry)
# [7] = The acid dissociation constant, pKa was determined. a'' represents value of C-terminus carboxylic acid.; format: physicochemical
# Procedure, shortened: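 Ionization constants measured by potentiometric titration at 25 °C on a thermostated automatic titrator, with pKa calculated from pH-volume data. For one ester prodrug, constants were instead obtained by the partition method in Miglyol 812-aqueous buffer systems.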
SMILES,Log Dmax [3],Relative activity [6],other results
C[C@H](N[C@@H](CCc1ccccc1)C(=O)O)C(=O)N1N=C(C(C)(C)C)S[C@H]1C(=O)O [UTIBAPRILAT],1.19,–,IC50 [1]: 0.51 nM; Ratio [2]: 14.6; pKa [4]: 8
CCOC(=O)[C@H](CCc1ccccc1)N[C@@H](C)C(=O)N1CCC[C@H]1C(=O)O,-0.06,–,pKa [5]: 5.49
CC(C)(C)C1=NN(C(=O)CCS)C(C(=O)O)S1 (stereo not given),–,5.6,–
C[C@H](N[C@@H](CCc1ccccc1)C(=O)O)C(=O)N1N=C(c2ccccc2)S[C@H]1C(=O)O,–,–,IC50 [1]: 1.5 nM
C[C@H](N[C@@H](CCc1ccccc1)C(=O)O)C(=O)N1CCC[C@H]1C(=O)O [ENALAPRILAT ANHYDROUS],-0.7,–,pKa [4]: 8.02
O=C(O)C1SC(C23CC4CC(CC(C4)C2)C3)=NN1C(=O)CCS (stereo not given),–,1.3,–
O=C(O)C1SC(C2CCCCC2)=NN1C(=O)CCS (stereo not given),–,6.3,–
NCCCC[C@H](N[C@@H](CCc1ccccc1)C(=O)O)C(=O)N1CCC[C@H]1C(=O)O [LISINOPRIL ANHYDROUS],-2.86,–,pKa [7]: 11.1
O=C(O)C1SC(c2ccccc2)=NN1C(=O)CCS (stereo not given),–,1.3,–
CCOC(=O)[C@H](CCc1ccccc1)N[C@@H](C)C(=O)N1N=C(C(C)(C)C)S[C@H]1C(=O)O [UTIBAPRIL],1.61,–,pKa [4]: 5.4
CC1=NN(C(=O)CCS)C(C(=O)O)S1 (stereo not given),–,2.5,–
COc1ccc(C2=NN(C(=O)CCS)C(C(=O)O)S2)cc1 (stereo not given),–,1.3,–
O=C(O)C1SC(c2ccc(C(F)(F)F)cc2)=NN1C(=O)CCS (stereo not given),–,1.6,–
CC(C)(C)C1=NN(C(=O)[C@H](CCCCN)N[C@@H](CCc2ccccc2)C(=O)O)[C@H](C(=O)O)S1,–,–,IC50 [1]: 0.7 nM
O=C(O)C1SC(c2ccco2)=NN1C(=O)CCS (stereo not given),–,1,–
CCOC(=O)[C@H](CCc1ccccc1)N[C@@H](C)C(=O)N1CC2(C[C@H]1C(=O)O)SCCS2,0.87,–,pKa [4]: 5.5
CCC[C@H](N[C@@H](C)C(=O)N1N=C(C(C)(C)C)S[C@H]1C(=O)O)C(=O)O,–,–,IC50 [1]: 0.6 nM
